From ChEMBL document CHEMBL2202994, “Heteroaryl urea inhibitors of fatty acid amide hydrolase: structure-mutagenicity relationships for arylamine metabolites” (Bioorg Med Chem Lett, 2012) come the findings set out here.

Series [1] relates to Salmonella typhimurium. Kind of series: Genotoxicity in Salmonella typhimurium TAMix by Ames test in absence of S9 fractions. As to conditions: salmonella enterica subsp. enterica serovar typhimurium. The series is classed as toxicity, organism-based. The method, boiled down:
(§1)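 Ames II liquid fluctuation microplate variant of the bacterial reverse mutation assay, run on the free heteroaryl amines released from the urea inhibitors. The TAMix strain mixture (TA7001–TA7006) detects base-pair substitutions and TA98 detects frameshift mutations. For metabolic activation, compounds were preincubated with rat liver S9 extract or run without it. Results were scored as positive or negative.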
A general note: The Ames test uses bacterial strains that need an amino acid and regain growth without it when mutated back.

Series [2] concerns the target T1, Fatty-acid amide hydrolase 1 (Rattus norvegicus, UniProt P97612).
T1 sequence (P97612 whole entry): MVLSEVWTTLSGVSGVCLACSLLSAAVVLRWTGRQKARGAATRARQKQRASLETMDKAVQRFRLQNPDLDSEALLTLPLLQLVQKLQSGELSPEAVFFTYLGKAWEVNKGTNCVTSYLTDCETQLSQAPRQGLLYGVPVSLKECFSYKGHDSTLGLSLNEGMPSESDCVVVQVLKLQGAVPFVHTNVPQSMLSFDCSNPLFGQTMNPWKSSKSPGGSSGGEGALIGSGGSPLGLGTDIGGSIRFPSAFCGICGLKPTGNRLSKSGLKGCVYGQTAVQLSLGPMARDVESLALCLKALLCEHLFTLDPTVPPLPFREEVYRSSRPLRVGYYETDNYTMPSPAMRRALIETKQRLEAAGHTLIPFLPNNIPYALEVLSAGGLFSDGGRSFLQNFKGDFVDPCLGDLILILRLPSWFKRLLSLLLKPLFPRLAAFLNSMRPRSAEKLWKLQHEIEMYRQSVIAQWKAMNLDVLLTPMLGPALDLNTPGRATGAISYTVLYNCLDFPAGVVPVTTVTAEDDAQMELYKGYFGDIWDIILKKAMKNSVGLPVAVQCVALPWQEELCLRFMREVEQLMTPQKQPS
Kind of series: Inhibition of rat FAAH preincubated for 60 mins.

The subject of series [3] is Salmonella typhimurium. Kind of series: Genotoxicity in Salmonella typhimurium TAMix by Ames test in presence of S9 fractions. The series is classed as toxicity, organism-based, S9 Fraction. As to conditions: salmonella enterica subsp. enterica serovar typhimurium. The procedure, abridged:
as §1

Series [4] concerns Salmonella typhimurium. Kind of series: Genotoxicity in Salmonella typhimurium TA98 by Ames test in presence of S9 fractions. In kind it is toxicity, organism-based, S9 Fraction. The following applies: salmonella enterica subsp. enterica serovar typhimurium. The method, boiled down:
as §1

In series [5] the test system is Salmonella typhimurium. Kind of series: Genotoxicity in Salmonella typhimurium TA98 by Ames test in absence of S9 fractions. In kind it is toxicity, organism-based. As to conditions: salmonella enterica subsp. enterica serovar typhimurium. The procedure, abridged:
as §1

In the case of `O=C(Nc1cnc2cccnn12)N1CCN(Cc2cccc(Oc3ccc(Cl)cc3)c2)CC1`, the Activity result in the series on Salmonella typhimurium [1], in the series with Salmonella typhimurium [3], in the series with Salmonella typhimurium [4] and in the series with Salmonella typhimurium [5] was “Non-toxic” each time. Also, the IC50 (in general, the concentration that inhibits the measured activity by half) in series [2] worked out at 53 nM.
For `O=C(Nc1cccc2nsnc12)N1CCN(Cc2cccc(Oc3ccc(Cl)cc3)c2)CC1`, the Activity entry in the series with Salmonella typhimurium [1], in the series with Salmonella typhimurium [3], with Salmonella typhimurium [4] and in the series on Salmonella typhimurium [5] was “Non-toxic” in each case. The same molecule yielded an IC50 in series [2] of 25 nM.
Take `O=C(Nc1cccc2cn[nH]c12)N1CCN(Cc2cccc(Oc3ccc(Cl)cc3)c2)CC1`: the midpoint of inhibition in series [2], the IC50, lay at 6000 nM. Besides, the Activity result in the series on Salmonella typhimurium [3] and in the series with Salmonella typhimurium [4] was “Toxic” throughout.
As to `Cc1nc2cc(NC(=O)N3CCN(Cc4cccc(Oc5ccc(Cl)cc5)c4)CC3)ccc2o1`, in series [2], 200 nM corresponded to half-maximal inhibition (IC50). The Activity result in the series on Salmonella typhimurium [3] and with Salmonella typhimurium [4] was “Toxic” each time.
With `O=C(Nc1cncc2ccccc12)N1CCN(Cc2cccc(Oc3ccc(Cl)cc3)c2)CC1`, the midpoint of inhibition in series [2], the IC50, lay at 8.3 nM. The Activity result in the series on Salmonella typhimurium [3] and in the series with Salmonella typhimurium [4] was “Toxic” throughout.
`O=C(Nc1cnc2[nH]ccc2c1)N1CCN(Cc2cccc(Oc3ccc(Cl)cc3)c2)CC1`: in series [2], inhibition was half-maximal at 21 nM (IC50). The Activity result with Salmonella typhimurium [3] and in the series with Salmonella typhimurium [4] was “Toxic” throughout.
Consider `O=C(Nc1cnc2cc[nH]c2c1)N1CCN(Cc2cccc(Oc3ccc(Cl)cc3)c2)CC1`, for which, in series [2], the midpoint of inhibition, the IC50, lay at 1100 nM. In addition, the Activity result in the series on Salmonella typhimurium [3] and with Salmonella typhimurium [4] was “Toxic” throughout.
For the molecule `O=C(Nc1noc2ccccc12)N1CCN(Cc2cccc(Oc3ccc(Cl)cc3)c2)CC1`, the Activity entry in the series on Salmonella typhimurium [1], in the series on Salmonella typhimurium [3], in the series on Salmonella typhimurium [4] and in the series with Salmonella typhimurium [5] was “Non-toxic” throughout. Also, in series [2], the IC50 was 8.1 nM.
`O=C(Nc1noc2ncccc12)N1CCN(Cc2cccc(Oc3ccc(Cl)cc3)c2)CC1`: the Activity entry with Salmonella typhimurium [1], in the series on Salmonella typhimurium [3], in the series with Salmonella typhimurium [4] and in the series on Salmonella typhimurium [5] was “Non-toxic” in each case. This molecule also displayed an IC50 in series [2] of 14 nM.
For the molecule `O=C(Nc1noc2cnccc12)N1CCN(Cc2cccc(Oc3ccc(Cl)cc3)c2)CC1`, the Activity entry with Salmonella typhimurium [1], in the series with Salmonella typhimurium [3], with Salmonella typhimurium [4] and in the series on Salmonella typhimurium [5] was “Non-toxic” in each case. This molecule yielded an IC50 in series [2] of 0.7 nM.
Take `O=C(Nc1noc2ccncc12)N1CCN(Cc2cccc(Oc3ccc(Cl)cc3)c2)CC1`: the Activity result with Salmonella typhimurium [1], in the series on Salmonella typhimurium [3], in the series with Salmonella typhimurium [4] and in the series on Salmonella typhimurium [5] was “Non-toxic” in each case. The molecule also gave an IC50 in series [2] of 2200 nM.
Take `O=C(Nc1noc2cccnc12)N1CCN(Cc2cccc(Oc3ccc(Cl)cc3)c2)CC1`: the Activity result in the series with Salmonella typhimurium [1], in the series on Salmonella typhimurium [3], with Salmonella typhimurium [4] and in the series with Salmonella typhimurium [5] was “Non-toxic” in each case. The molecule further gave an IC50 in series [2] of 22 nM.
`O=C(Nc1cnc2ccccn12)N1CCN(Cc2cccc(Oc3ccc(Cl)cc3)c2)CC1`: the Activity result in the series on Salmonella typhimurium [1], in the series with Salmonella typhimurium [3], with Salmonella typhimurium [4] and in the series on Salmonella typhimurium [5] was “Non-toxic” each time. Moreover, in series [2], the IC50 amounted to 120 nM.
For the molecule `O=C(Nc1cccn2ccnc12)N1CCN(Cc2cccc(Oc3ccc(Cl)cc3)c2)CC1`, the Activity result in the series with Salmonella typhimurium [1], in the series on Salmonella typhimurium [3], in the series with Salmonella typhimurium [4] and in the series with Salmonella typhimurium [5] was “Non-toxic” in each case. In series [2], 3500 nM corresponded to half-maximal inhibition (IC50).
For `O=C(Nc1ccn2ccnc2c1)N1CCN(Cc2cccc(Oc3ccc(Cl)cc3)c2)CC1`, the Activity entry in the series on Salmonella typhimurium [1], with Salmonella typhimurium [3], in the series with Salmonella typhimurium [4] and with Salmonella typhimurium [5] was “Toxic” throughout. Moreover, the IC50 in series [2] was 2600 nM.
As to `O=C(Nc1ccc2nccn2c1)N1CCN(Cc2cccc(Oc3ccc(Cl)cc3)c2)CC1`, the Activity entry with Salmonella typhimurium [1], with Salmonella typhimurium [3], in the series with Salmonella typhimurium [4] and in the series on Salmonella typhimurium [5] was “Non-toxic” throughout. In series [2], this molecule showed an IC50 of 3600 nM.
With `O=C(Nc1cccc2nccn12)N1CCN(Cc2cccc(Oc3ccc(Cl)cc3)c2)CC1`, the Activity result in the series on Salmonella typhimurium [1], with Salmonella typhimurium [3], with Salmonella typhimurium [4] and in the series on Salmonella typhimurium [5] was “Non-toxic” in each case. 5.7 nM corresponded to half-maximal inhibition in series [2] (IC50).
As to `O=C(Nc1cc2nccn2cn1)N1CCN(Cc2cccc(Oc3ccc(Cl)cc3)c2)CC1`, the Activity result in the series on Salmonella typhimurium [1], in the series on Salmonella typhimurium [3], in the series with Salmonella typhimurium [4] and in the series on Salmonella typhimurium [5] was “Non-toxic” each time. In series [2], this molecule displayed an IC50 of 470 nM.
`O=C(Nc1ccnc2nccn12)N1CCN(Cc2cccc(Oc3ccc(Cl)cc3)c2)CC1`: the Activity result in the series with Salmonella typhimurium [1], in the series with Salmonella typhimurium [3], in the series on Salmonella typhimurium [4] and with Salmonella typhimurium [5] was “Non-toxic” each time. In addition, in series [2], half-maximal inhibition (IC50) was put at 24 nM.
For `O=C(Nc1ccn2ccnc2n1)N1CCN(Cc2cccc(Oc3ccc(Cl)cc3)c2)CC1`, the Activity result with Salmonella typhimurium [1], in the series with Salmonella typhimurium [3], in the series on Salmonella typhimurium [4] and in the series with Salmonella typhimurium [5] was “Non-toxic” each time. The same molecule came in with an IC50 in series [2] of 2400 nM.
`O=C(Nc1cccnn1)N1CCN(Cc2cccc(Oc3ccc(Cl)cc3)c2)CC1`: the Activity entry in the series with Salmonella typhimurium [1], in the series with Salmonella typhimurium [3], in the series on Salmonella typhimurium [4] and in the series with Salmonella typhimurium [5] was “Non-toxic” in each case. In series [2], the half-inhibitory concentration (IC50) worked out at 93 nM.
For the molecule `O=C(Nc1cc[nH]n1)N1CCN(Cc2cccc(Oc3ccc(Cl)cc3)c2)CC1`, the Activity entry in the series with Salmonella typhimurium [1], in the series with Salmonella typhimurium [3], with Salmonella typhimurium [4] and with Salmonella typhimurium [5] was “Non-toxic” each time. For the same molecule, the IC50 in series [2] amounted to 150 nM.
On to `O=C(Nc1nnn[nH]1)N1CCN(Cc2cccc(Oc3ccc(Cl)cc3)c2)CC1`, for which the Activity result in the series with Salmonella typhimurium [1], in the series on Salmonella typhimurium [3], with Salmonella typhimurium [4] and in the series with Salmonella typhimurium [5] was “Non-toxic” each time. Moreover, half-maximal inhibition in series [2] (IC50) required 46 nM.
For the molecule `O=C(Nc1ccon1)N1CCN(Cc2cccc(Oc3ccc(Cl)cc3)c2)CC1`, the Activity entry in the series with Salmonella typhimurium [1], in the series on Salmonella typhimurium [3], in the series with Salmonella typhimurium [4] and in the series on Salmonella typhimurium [5] was “Non-toxic” each time.
`O=C(Nc1nocc1Cl)N1CCN(Cc2cccc(Oc3ccc(Cl)cc3)c2)CC1`: the Activity result in the series on Salmonella typhimurium [1], with Salmonella typhimurium [3], in the series with Salmonella typhimurium [4] and in the series with Salmonella typhimurium [5] was “Toxic” in each case. The molecule also gave a 50% inhibitory concentration (IC50) in series [2] of 20 nM.
`O=C(Nc1cccc2nonc12)N1CCN(Cc2cccc(Oc3ccc(Cl)cc3)c2)CC1` yielded an IC50 in series [2] of 120 nM. For the same molecule, the Activity entry in the series on Salmonella typhimurium [3] and in the series with Salmonella typhimurium [4] was “Toxic” throughout.
